# Active and inactive are the calls of the source.
# Legend:
# MCF7 [1] = assay: Cytotoxicity against human MCF7 cells assessed as reduction in cell viability after 48 hrs by SRB assay; type: functional
# Outline: (§1)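 Followed the NCI SRB protocol: cells exposed 48 h to a range of concentrations. GI50 is the concentration giving 50% net growth inhibition; TGI is 100% growth inhibition; LC50 kills 50% of initial cells. Mean ± SE of three separate experiments.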
# MCF7 [2] = assay: Induction of apoptosis in human MCF7 cells assessed as necrotic cells at 100 uM after 48 hrs by Annexin V-FITC/propidium iodide staining-based flow cytometric analysis (reference value: 7 %); type: functional
# SK-BR-3 [3] = assay: Induction of apoptosis in human SK-BR-3 cells transfected with siNMDA receptor assessed as late apoptotic cells at 25 uM after 72 hrs by Annexin V-FITC/propidium iodide staining-based flow cytometric analysis (reference value: 2 %); type: functional
# SK-BR-3 [4] = assay: Induction of apoptosis in human SK-BR-3 cells transfected with si-NMDA receptor assessed as necrotic cells at 25 uM after 72 hrs by Annexin V-FITC/propidium iodide staining-based flow cytometric analysis (reference value: 4 %); type: functional
# MCF7 [5] = assay: Induction of apoptosis in human MCF7 cells assessed as fold increase in cleavage of pro-caspase 3 at 100 uM incubated for 72 hrs by Western blot analysis relative to control; type: functional
# Outline: (§2)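 Caspase-3 immunoblot after 72 h treatment (MCF-7 100 μM, SKBR3 25 μM), tracking procaspase-3 cleavage to the active form. Densitometry normalised to GAPDH loading control.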
# SK-BR-3 [6] = assay: Induction of apoptosis in human SK-BR-3 cells assessed as early apoptotic cells at 25 uM after 48 hrs by Annexin V-FITC/propidium iodide staining-based flow cytometric analysis (reference value: 9 %); type: functional
# MCF7 [7] = assay: Induction of apoptosis in human MCF7 cells transfected with siNMDA receptor assessed as early apoptotic cells at 100 uM after 72 hrs by Annexin V-FITC/propidium iodide staining-based flow cytometric analysis (reference value: 33 %); type: functional
# MCF7 [8] = assay: Induction of apoptosis in human MCF7 cells after 48 to 72 hrs by AnnexinV-FITC/PI staining based flow cytometric analysis; type: functional, cell-based; conditions: time hrs 48-72
# SK-BR-3 [9] = assay: Cytotoxicity against human SK-BR-3 cells assessed as reduction in cell viability incubated for 48 hrs by SRB assay; type: functional; outline: as §1
# SK-BR-3 [10] = assay: Induction of apoptosis in human SK-BR-3 cells assessed as early apoptotic cells at 25 uM after 72 hrs by Annexin V-FITC/propidium iodide staining-based flow cytometric analysis (reference value: 1 to 9 %); type: functional
# SK-BR-3 [11] = assay: Induction of apoptosis in human SK-BR-3 cells assessed as necrotic cells at 25 uM after 72 hrs by Annexin V-FITC/propidium iodide staining-based flow cytometric analysis (reference value: 1 to 3 %); type: functional
# MCF7 [12] = assay: Induction of apoptosis in human MCF7 cells assessed as late apoptotic cells at 100 uM after 72 hrs by Annexin V-FITC/propidium iodide staining-based flow cytometric analysis (reference value: 1 to 2 %); type: functional
# SK-BR-3 [13] = assay: Induction of apoptosis in human SK-BR-3 cells assessed as necrotic cells at 25 uM after 48 hrs by Annexin V-FITC/propidium iodide staining-based flow cytometric analysis (reference value: 2 %); type: functional
# MCF7 [14] = assay: Induction of ROS generation in human MCF7 cells at 100 uM after 72 hrs by DCFDA staining-based flow cytometric analysis; type: functional, cell-based
# Outline: (§3)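 MCF-7 treated at 100 μM, SKBR3 at 25 μM, for 24, 48 and 72 h, alone or after NAC (10 mM) pretreatment. ROS measured by DCFDA staining and flow cytometry. Significance set at p < 0.01 vs untreated or vs treated-alone cells.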
# SK-BR-3 [15] = assay: Cytotoxicity against siNMDA receptor transfected human SK-BR-3 cells assessed as reduction in cell viability after 48 hrs by SRB assay; type: functional
# Outline: (§4)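 GluN1 subunit knocked down by siNMDA R transfection, confirmed by qRT-PCR and Western blot; compared with untransfected cells. SRB viability read after 48 h exposure to a range of concentrations. Mean ± SE of three separate experiments.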
# MCF7 [16] = assay: Induction of ROS generation in human MCF7 cells at 100 uM pretreated for 1 hr with ROS scavenger, NAC followed by compound addition and measured after 72 hrs by DCFDA staining-based flow cytometric analysis; type: functional, cell-based; outline: as §3
# SK-BR-3 [17] = assay: Induction of apoptosis in human SK-BR-3 cells transfected with siNMDA receptor assessed as active caspase-3 level at 25 uM incubated for 72 hrs by Western blot analysis; type: functional, cell-based
# Outline: (§5)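 Cells transfected with siNMDA R (GluN1) or left untransfected, then treated 72 h (MCF-7 100 μM, SKBR3 25 μM) or left untreated. Cleaved caspase-3 detected by immunoblot; densitometry normalised to GAPDH; p < 0.01 threshold.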
# MCF7 [18] = assay: Induction of apoptosis in human MCF7 cells assessed as late apoptotic cells at 100 uM after 48 hrs by Annexin V-FITC/propidium iodide staining-based flow cytometric analysis (reference value: 2 %); type: functional
# MCF7 [19] = assay: Cytotoxicity against siNMDA receptor transfected human MCF7 cells assessed as reduction in cell viability after 48 hrs by SRB assay; type: functional; outline: as §4
# SK-BR-3 [20] = assay: Induction of apoptosis in human SK-BR-3 cells assessed as late apoptotic cells at 25 uM after 48 hrs by Annexin V-FITC/propidium iodide staining-based flow cytometric analysis (reference value: 2 %); type: functional
# [21] = Apparent permeability in human Caco2 cells; type: ADME, cell-based; conditions: caco-2
# SK-BR-3 [22] = assay: Induction of apoptosis in human SK-BR-3 cells assessed as fold increase in cleavage of pro-caspase 3 at 25 uM incubated for 72 hrs by Western blot analysis relative to control; type: functional; outline: as §2
# MCF7 [23] = assay: Induction of apoptosis in human MCF7 cells at 100 uM by AnnexinV-FITC/PI staining based flow cytometric analysis; type: functional, cell-based; conditions: time hrs 48-72, TDE = time-dependent effect
# SK-BR-3 [24] = assay: Induction of apoptosis in human SK-BR-3 cells assessed as late apoptotic cells at 25 uM after 72 hrs by Annexin V-FITC/propidium iodide staining-based flow cytometric analysis (reference value: 1 to 3 %); type: functional
# SK-BR-3 [25] = assay: Induction of apoptosis in human SK-BR-3 cells at 25 uM by AnnexinV-FITC/PI staining based flow cytometric analysis; type: functional, cell-based; conditions: time hrs 48-72, TDE = time-dependent effect
# [26] = Displacement of [3H]-(+)-MK-801 from PCP binding site of NMDA receptor in pig brain cortex membranes after 120 mins by scintillation counting analysis; type: cell membranes, Sus scrofa, Cerebral cortex, Membrane
# [27] = Metabolic stability in human liver microsomes; type: ADME, Microsome
# MCF7 [28] = assay: Induction of apoptosis in human MCF7 cells assessed as early apoptotic cells at 100 uM after 72 hrs by Annexin V-FITC/propidium iodide staining-based flow cytometric analysis (reference value: 2 to 13 %); type: functional
# MCF7 [29] = assay: Induction of apoptosis in human MCF7 cells assessed as necrotic cells at 100 uM after 72 hrs by Annexin V-FITC/propidium iodide staining-based flow cytometric analysis (reference value: 1 to 5 %); type: functional
# SK-BR-3 [30] = assay: Induction of mitochondrial membrane depolarization in human SK-BR-3 cells at 25 uM by JC1 staining based flow cytometric analysis; type: functional, cell-based
# Outline: (§6)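 Mitochondrial membrane potential (Δψm) in untreated versus treated cells (MCF-7 100 μM, SKBR3 25 μM), assessed by JC-1 staining.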
# MCF7 [31] = assay: Induction of apoptosis in human MCF7 cells transfected with siNMDA receptor assessed as active caspase-3 level at 100 uM incubated for 72 hrs by Western blot analysis; type: functional, cell-based; outline: as §5
# MCF7 [32] = assay: Induction of mitochondrial membrane depolarization in human MCF7 cells at 100 uM by JC1 staining based flow cytometric analysis; type: functional, cell-based; outline: as §6
# SK-BR-3 [33] = assay: Induction of apoptosis in human SK-BR-3 cells after 48 to 72 hrs by AnnexinV-FITC/PI staining based flow cytometric analysis; type: functional, cell-based; conditions: time hrs 48-72
# SK-BR-3 [34] = assay: Induction of ROS generation in human SK-BR-3 cells at 25 uM after 72 hrs by DCFDA staining-based flow cytometric analysis; type: functional, cell-based; outline: as §3
# MCF7 [35] = assay: Induction of apoptosis in human MCF7 cells transfected with siNMDA receptor assessed as late apoptotic cells at 100 uM after 72 hrs by Annexin V-FITC/propidium iodide staining-based flow cytometric analysis (reference value: 4 %); type: functional
# SK-BR-3 [36] = assay: Induction of ROS generation in human SK-BR-3 cells at 25 uM pretreated for 1 hr with ROS scavenger, NAC followed by compound addition and measured after 72 hrs by DCFDA staining-based flow cytometric analysis; type: functional, cell-based; outline: as §3
# MCF7 [37] = assay: Induction of apoptosis in human MCF7 cells assessed as early apoptotic cells at 100 uM after 48 hrs by Annexin V-FITC/propidium iodide staining-based flow cytometric analysis (reference value: 16 %); type: functional
# MCF7 [38] = assay: Induction of apoptosis in human MCF7 cells transfected with siNMDA receptor assessed as necrotic cells at 100 uM after 72 hrs by Annexin V-FITC/propidium iodide staining-based flow cytometric analysis (reference value: 3 %); type: functional
# SK-BR-3 [39] = assay: Induction of apoptosis in human SK-BR-3 cells transfected with siNMDA receptor assessed as early apoptotic cells at 25 uM after 72 hrs by Annexin V-FITC/propidium iodide staining-based flow cytometric analysis (reference value: 35 %); type: functional
# MCF7 [40] = assay: Induction of apoptosis in human MCF7 cells transfected with siNMDA receptor assessed as active caspase-3 level incubated for 72 hrs by Western blot analysis; type: functional, cell-based; outline: as §5
# MCF7 [41] = assay: Induction of apoptosis in human MCF7 cells transfected with siNMDA receptor after 72 hrs by Annexin V-FITC/propidium iodide staining-based flow cytometric analysis; type: functional, cell-based
# SK-BR-3 [42] = assay: Induction of apoptosis in human SK-BR-3 cells transfected with siNMDA receptor assessed as active caspase-3 level incubated for 72 hrs by Western blot analysis; type: functional, cell-based; outline: as §5
# SK-BR-3 [43] = assay: Induction of apoptosis in human SK-BR-3 cells transfected with siNMDA receptor after 72 hrs by Annexin V-FITC/propidium iodide staining-based flow cytometric analysis; type: functional, cell-based
smiles,measurement,setting,value
NC[C@H]1COCC(c2ccccc2)(c2ccccc2)O1,Activity,MCF7 [1],Dose-dependent effect
same,GI50,MCF7 [1],99 µM
same,Activity,MCF7 [2],8%
same,Activity,SK-BR-3 [3],3%
same,Activity,SK-BR-3 [4],8%
same,fold change (FC),MCF7 [5],3.2
same,Activity,SK-BR-3 [6],19%
same,Activity,MCF7 [7],26%
same,Activity,MCF7 [8],Dose-dependent effect
same,Activity,SK-BR-3 [9],Dose-dependent effect
same,GI50,SK-BR-3 [9],23 µM
same,Activity,SK-BR-3 [10],11%
same,Activity,SK-BR-3 [11],17%
same,Activity,MCF7 [12],19%
same,Activity,SK-BR-3 [13],4%
same,Activity,MCF7 [14],Active
same,GI50,SK-BR-3 [15],57 µM
same,Activity,MCF7 [16],inactive
same,Activity,SK-BR-3 [17],inactive
same,Activity,MCF7 [18],8%
same,GI50,MCF7 [19],520 µM
same,Activity,SK-BR-3 [20],5%
same,permeability,[21],Permeable
same,fold change (FC),SK-BR-3 [22],5.1
same,Activity,MCF7 [23],Tde
same,Activity,SK-BR-3 [24],15%
same,Activity,SK-BR-3 [25],Tde
same,Ki,[26],> 10000 nM
same,Stabilty,[27],Stable
same,Activity,MCF7 [28],16%
same,Activity,MCF7 [29],9%
same,Activity,SK-BR-3 [30],inactive
same,Activity,MCF7 [31],inactive
same,Activity,MCF7 [32],inactive
same,Activity,SK-BR-3 [33],Dose-dependent effect
same,Activity,SK-BR-3 [34],Active
same,Activity,MCF7 [35],5%
same,Activity,SK-BR-3 [36],inactive
same,Activity,MCF7 [37],26%
same,Activity,MCF7 [38],7%
same,Activity,SK-BR-3 [39],24%
CN[C@]1(c2ccccc2Cl)CCCCC1=O [ESKETAMINE],GI50,MCF7 [1],> 300 µM
same,TGI,MCF7 [1],> 300 µM
same,GI50,SK-BR-3 [9],> 300 µM
same,TGI,SK-BR-3 [9],> 300 µM
NC[C@@H]1COCC(c2ccccc2)(c2ccccc2)O1,Activity,MCF7 [1],Dose-dependent effect
same,GI50,MCF7 [1],250 µM
same,Activity,MCF7 [40],Active
same,Activity,MCF7 [41],Active
same,Activity,SK-BR-3 [9],Dose-dependent effect
same,GI50,SK-BR-3 [9],74 µM
same,Activity,SK-BR-3 [42],Active
same,GI50,SK-BR-3 [15],66 µM
same,GI50,MCF7 [19],210 µM
same,permeability,[21],Permeable
same,Ki,[26],497 nM
same,Stabilty,[27],Stable
same,Activity,SK-BR-3 [43],Active
